Screening results from PubChem BioAssay.
T cell modulator = modulates CD8 T cell binding to vesicles; 2C CD8+ T cell-vesicle binding, flow cytometry; stronger effect = lower value; response (vesicle binding), % at 7 µM; actives 0.068% (n = 330,000);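 active = response, share of CD8 T cells binding vesicles, and their 90th percentile fluorescence all below set limits, cut at about 80% in these data, passing the limit was not always enough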;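 also: values below 100% mean blocked vesicle binding to the CD8+ T cells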
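System: murine 2C transgenic CD8+ T lymphocytes; also added: QL9-loaded Drosophila micro-vesicles; times: binding 1.5 h at 37 °C; measured by: flow cytometry, PE anti-B7-1 (FL2) versus Alexa647 anti-CD8 (FL8), PFA-fixed; control set: Peptide-free naked vesicles (low) and QL9 vesicles with 0.7% DMSO vehicle (high)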
GRK2 aptamer HTS = inhibitors of human GRK2 displacing RNA aptamer | bead flow cytometry, FAM-aptamer displacement from GRK2 | inhibition of aptamer binding, % at 10 µM | actives 0.59% (n = 330,000) | AID 488847;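 active = inhibition of aptamer binding above 40%, roughly 3 SD of noise, on plates passing a quality check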;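 also: median bead fluorescence of bound FAM aptamer so fluorescent compounds give negative values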
Rin1 Abl inh = blocks binding of human Rin1 to Abl. actives 0.4% (n = 360,000). AID 588664. TR-FRET Rin1/Abl binding, biochemical. inhibition, % at 7.35 µM. P00519+Q13671; in the data active = inhibition above about 5%, passing the limit was not always enough
Rce1 inh = inhibitors of yeast Ras-converting enzyme. yeast membranes, quenched prenylated peptide cleavage fluorescence. Q03530. calls only. AID 2563. actives 0.27% (n = 290,000);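 active = fall in fluorescence gain of 50% or more versus controls, with final raw signal at or below 3038400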;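 also: plate controls were neutral control wells for no effect and wells lacking membranes for full effect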
Target sequence (Q03530 whole entry, looked up): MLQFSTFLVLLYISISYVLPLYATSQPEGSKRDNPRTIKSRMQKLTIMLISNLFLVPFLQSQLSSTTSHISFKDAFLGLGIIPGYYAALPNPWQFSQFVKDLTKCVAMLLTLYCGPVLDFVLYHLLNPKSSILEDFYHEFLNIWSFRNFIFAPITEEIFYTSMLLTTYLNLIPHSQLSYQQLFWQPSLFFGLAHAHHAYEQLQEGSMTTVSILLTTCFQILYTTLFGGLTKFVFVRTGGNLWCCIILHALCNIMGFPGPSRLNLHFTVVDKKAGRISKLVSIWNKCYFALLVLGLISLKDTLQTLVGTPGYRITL
SKN-1 inh = blocks SKN-1 activity in C. elegans. C. elegans VP596 Pgst-4::GFP/RFP ratio, acrylamide-induced, 24 h. inhibition, % at 21.8 µM. actives 0.49% (n = 360,000). AID 624304;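 active = interference check ratio from 0.5 to 1.5 plus GFP to RFP signal ratio inhibition reaching or exceeding a fixed threshold, cut at about 30% in these data, passing the limit was not always enough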
Myeloid diff MLP = promotes myeloid progenitor differentiation; ER-HoxA9 myeloid progenitors, lysozyme-GFP differentiation, flow cytometry; calls only at 10 µM; actives 1% (n = 360,000); AID 624256;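 active = normalized GFP-positive differentiation at or above the plate's own cutoff, the solvent-only control mean plus 3 SD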;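 also: cells exposed to compound for four days before flow analysis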
GRK2 CP1 = human GRK2 inhibition confirmation, cherry pick 1; aptamer displacement, % at 10 µM; AID 504451; bead-bound GRK2, FAM-aptamer displacement, flow cytometry; actives 4% (n = 2,000); shares compounds with GRK2 aptamer HTS;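 active = aptamer displacement above 40%, near three times the noise of non-fluorescent compounds, on plates passing quality checks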;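 also: negative values mostly reflect intrinsic compound fluorescence rather than true enhancement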
Aptamer quench 1 = fluorescent aptamer quenching in GRK2 counter-screen dose response; 110 tested, under 10 active; Fluorescent RNA aptamer beads, flow cytometry; stronger effect = higher value; fluorescence change (kMESF span), kMESF (no concentration beside the values); shares compounds with GRK2 aptamer HTS;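 active = compounds whose bead fluorescence drops by more than 37 kMESF across the dose range, marking them as dye quenchers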
Aptamer quench SP = aptamer fluorescence quenching in GRK2 counter-screen; shares compounds with GRK2 aptamer HTS; Carboxyfluorescein RNA aptamer on beads, flow cytometry quenching; stronger effect = lower value; fluorescence response (% of DMSO), % at 10 µM; 2,000 tested, under 10 active;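 active = compounds that quench the bead-bound fluorescent RNA probe, cutting fluorescence to under half of the solvent control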;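 also: counterscreen run without GRK2 so only probe quenching by compound is measured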
FAM quench PS1 = aptamer fluorescence quenching in GRK2 powder counter-screen; fluorescence ratio to DMSO, % at 11.1 µM; Bead-bound FAM RNA aptamer fluorescence quenching, flow cytometry; stronger effect = lower value; shares compounds with GRK2 aptamer HTS; 35 tested, under 10 active;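 active = compounds that dim the fluorescent label, raw bead signal shifting by over 33 units between lowest and highest dose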
* hit, by the source's call; i = inactive; ? = inconclusive; . = not tested or not shown. A selection: hits, their analogues and other compounds. The true share with any hit is near 2.6%.

SMILES	T cell modulator	GRK2 aptamer HTS	Rin1 Abl inh	Rce1 inh	SKN-1 inh	Myeloid diff MLP	GRK2 CP1	Aptamer quench SP	others
O=C(CSc1nc2ccccc2[nH]1)N/N=C/c1ccco1	248.8	0.0	0.8	i	28.7	i	.	.
CCN1CCN(c2ccccc2NC(=O)c2ccc(-n3cccn3)cc2)CC1	93.6	0.0	2.0	.	0.5	i	.	.
O=C(O)c1cccc(-n2cccc2/C=C/[N+](=O)[O-])c1	318.1	51.0*	6.2	i	-0.8	i	30.4	99.5
Cc1cccc(N2CCN(C(=O)CCS(=O)(=O)c3ccc(Br)cc3)CC2C)c1 (centres undefined)	192.4	78.0*	-0.1	i	8.7	i	57.2*	102.4	Aptamer quench 1=10.3;FAM quench PS1=100.0
Cc1cc(C)c(C)c(S(=O)(=O)N2C(=S)NC(=O)C2CC(C)C)c1C (centres undefined)	394.3	96.0*	3.1	i	7.0	i	-2.8	102.2
O=C(COC(=O)Cc1cccc(C(F)(F)F)c1)NCc1ccco1	397.9	57.0*	3.4	.	0.6	i	32.2	99.2
COC(=O)c1cn(NC(=O)C2CCCO2)c(=O)c2ccccc12 (centres undefined)	293.2	0.0	6.4	i	11.5	i	.	.
COC(=O)CCN1CCC2CC1c1cc(-c3cccc(C)c3)ccc12 (centres undefined)	.	.	-2.2	.	8.9	i	.	.
O=C(CSc1cnc2ccccc2n1)NC1CCCC1	i	81.0*	-11.2	i	16.5	i	-3.0	97.6
COc1ccc(-n2c(C)cc(C(=O)Cn3nnc4ccccc4c3=O)c2C)cc1	306.4	0.0	2.6	i	14.5	i	.	.
Cc1ccc(-c2nnc(Nc3ccccc3)c3ccccc23)cc1S(=O)(=O)NCC1CCCO1 (centres undefined)	447.9	0.0	-7.0	i	10.5	i	.	.
C=C(C)C(=O)Nc1cccc(C2=NOC3(C2)C[C@@H](C(N)=O)N(C(=O)CC(c2ccccc2)c2ccccc2)C3)c1 (some centres undefined)	471.2	88.0*	1.1	i	-3.5	i	80.2*	97.5	Aptamer quench 1=1.5
Cc1cc(C(=O)NC2CCC(O)CC2)c(C)o1 (centres undefined)	615.3	0.0	2.4	.	7.7	i	.	.
Cc1ccc(NC(=O)c2cc(N3C(=O)C=CC3=O)ccc2N2CCOCC2)cc1Cl	310.8	71.0*	1.0	i	1.3	i	-2.2	100.6
CN(C)S(=O)(=O)c1ccc(C(=O)NCc2ccco2)cc1	145.6	0.0	1.6	i	2.3	i	.	.
Cc1ccc(NC(=O)C2CCN(c3ncnc4c3nc3n4CCCCC3)CC2)nc1	192.5	25.0	3.5	i	21.7	i	.	.
CC1CN(CC(=O)NCc2ccccc2)CC(C)O1 (centres undefined)	175.3	2.0	-2.8	i	-1.0	i	.	.
Cc1[nH]c(=O)[nH]c(=O)c1/C=C/C(=O)O	509.2	2.0	-1.9	i	1.9	i	.	.
CN=c1scc(C)n1/N=C/c1ccc2c(c1)OCO2	222.0	91.0*	-0.4	i	6.4	i	-1.3	101.0
CCN1/C(=C/C(C)=C/c2sc3ccccc3[n+]2CC)Sc2ccccc21	319.7	100.0*	-20.0	i	96.1	?	99.4*	92.2	Aptamer quench 1=0.6
Cc1ccc(C)c(S(=O)(=O)NCc2ccc(C(=O)N3CCCCC3C)cc2)c1 (centres undefined)	310.1	52.0*	-2.0	i	9.9	i	2.2	93.3
CCc1ccc(N(CC)C(=O)c2cn(C)c(=O)c3ccccc23)cc1	365.9	29.0	1.1	i	-0.7	i	0.5	101.7
Cc1ccc(N2C(=O)[C@@H]3C(C(=O)CN4C(=O)c5ccccc5C4=O)=NN[C@@H]3C2=O)c(C)c1	273.4	41.0*	0.5	i	13.8	i	2.5	99.6
Cn1c(C(=O)NCCN2CCOCC2)cc2c(=O)n3ccccc3nc21	291.6	1.0	-8.9	i	-0.9	i	.	.
CC1(C)CC(NC(=O)Cc2ccccc2)CC(C)(C)N1	655.4	0.0	-0.7	i	-2.7	i	.	.
SMILES	T cell modulator	GRK2 aptamer HTS	Rin1 Abl inh	Rce1 inh	SKN-1 inh	Myeloid diff MLP	GRK2 CP1	Aptamer quench SP	others
CCN(CC)S(=O)(=O)c1ccc(OC)c(NC(=O)/C=C/c2ccco2)c1	146.1	0.0	-0.8	i	1.9	i	.	.
CSc1ccc(C(=O)c2[nH]c(=O)[nH]c2C)cc1	591.3	2.0	-3.0	i	-0.8	i	.	.
COc1ccccc1-c1oc2ccccc2c1C#CCCO	255.4	4.0	-0.6	.	4.3	i	.	.
O=C(/C=C/c1cccc(Br)c1)OCC(=O)N1CCN(c2ccccc2)CC1	316.5	76.0*	1.9	.	-14.8	i	0.9	99.3
CCC(C)[C@H](NS(=O)(=O)c1ccc(C)cc1)C(=O)N1CCC(C(=O)N2CCC(C(N)=O)CC2)CC1 (some centres undefined)	492.6	0.0	-0.3	i	-5.8	i	.	.
O=C(O)c1ccc(-n2nc(C(F)(F)F)cc2-c2cccs2)cc1	203.8	0.0	-1.0	i	-5.1	.	.	.
O=C(Nc1cccc(-c2nc3ncccc3o2)c1)c1sc2cc(Cl)ccc2c1Cl	344.7	75.0*	2.9	i	5.6	i	-0.7	104.8
CCOc1ccc2nc(NC3=NC(c4ccc(OC)cc4)CC(=O)N3)nc(C)c2c1 (centres undefined)	218.8	38.0	-2.4	i	16.8	.	-25.2	106.8
CCc1nnc(NC(=O)CSc2nnc(-c3ccc(OC)cc3)n2C)s1	427.2	2.0	1.4	i	-22.6	i	.	.
COc1ccc(C2c3cc(OC)c(OC)cc3CCN2C(=O)c2ccccc2)cc1OC (centres undefined)	248.4	1.0	-0.8	i	8.8	i	.	.
NNC(=O)c1cccc(COc2cccc(Br)c2)c1	457.3	0.0	-0.9	.	4.2	i	.	.
Cc1ccc(N2CC(C(=O)Nc3ccc(S(=O)(=O)Nc4ncccn4)cc3)CC2=O)cc1C (centres undefined)	286.4	1.0	-0.5	i	-5.3	i	.	.
Cc1[nH]c2ccccc2c1NC(=O)CN1CCN(c2cccc(C(F)(F)F)c2)CC1	245.6	74.0*	2.1	.	2.7	i	-3.5	97.8
